How the values were obtained:
[1] = target: T1, Prostaglandin D2 receptor 2 (Homo sapiens, UniProt Q9Y5Y4); experiment: Displacement of [3H]PGD2 from human CRTH2 receptor expressed in CHO cells; type: cell-based
T1 sequence (Q9Y5Y4 whole entry): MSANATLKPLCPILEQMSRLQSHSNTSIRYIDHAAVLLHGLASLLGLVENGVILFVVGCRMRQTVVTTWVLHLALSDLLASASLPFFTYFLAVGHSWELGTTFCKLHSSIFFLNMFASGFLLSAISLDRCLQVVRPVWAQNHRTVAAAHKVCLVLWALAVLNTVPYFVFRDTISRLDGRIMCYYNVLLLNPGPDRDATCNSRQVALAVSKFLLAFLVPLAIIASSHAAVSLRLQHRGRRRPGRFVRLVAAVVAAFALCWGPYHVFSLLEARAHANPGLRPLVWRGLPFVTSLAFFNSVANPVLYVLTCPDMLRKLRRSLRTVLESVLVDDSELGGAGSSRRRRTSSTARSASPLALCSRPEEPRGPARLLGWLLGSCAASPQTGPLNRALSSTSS
In short: (§1)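 Scintillation proximity competition assay: 2–5 µg human or mouse CRTH2 membranes (nitrogen-cavitation, differential centrifugation) with WGA-SPA beads and 1.5 nM [3H]PGD2 in 10 mM HEPES/KOH pH 7.4, 10 mM MnCl2, protease inhibitors, 1% Me2SO, 90 min shaking at room temperature. Nonspecific binding with 1 µM PGD2. Ki by Cheng–Prusoff, mean of ≥3 independent experiments.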

[2] = target: T1, Prostaglandin D2 receptor 2; experiment: Antagonist activity at human CRTH2 receptor expressed in CHO cell membrane by [35S]GTP-gamma-S binding assay; type: functional, cell membranes
In short: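 [35S]GTPγS binding at 30 °C on 10 µg human CRTH2 membranes in 20 mM HEPES/KOH pH 7.4, 10 mM MgCl2, 10 µg/mL saponin, 3 µM GDP, 150 mM NaCl, 2% Me2SO. PGD2 preincubation 10 min (antagonist mode: 80 nM PGD2), then 0.15 nM [35S]GTPγS for 30 min. Nonspecific binding with 10 µM GTPγS; stopped by centrifugation, scintillation counting.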

[3] = Apparent permeability across human Caco-2 cell membrane at 10 uM; type: ADME, cell-based
In short: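 Caco-2 monolayers grown 21 days on Transwell filters; TEER above 800 ohm·cm² required. 10 µM test compound in HBSS added apically (A to B) or basolaterally (B to A), 2 h at 37 °C. Both compartments sampled, analysed by LC/MS-MS.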

[4] = Lipophilicity, log D of the compound; type: physicochemical; conditions: octanol/water
[5] = AUC (0 to last t) in rat at 1 mg/kg, iv; type: ADME, organism-based; set-up: time 0 - last, dose 1 mg/kg, route intravenous; conditions: plasma
In short: (§2)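 Male Sprague–Dawley or Janvier rats, three per route, dosed by oral gavage or iv bolus. Serial blood drawn through an indwelling carotid catheter up to 24 h post dose. Plasma pooled by time point, analysed by LC-MS/MS; non-compartmental analysis.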

[6] = AUC (0 to last t) in rat at 5 mg/kg, po; type: ADME, organism-based; set-up: time 0 - last, dose 5 mg/kg, route oral; conditions: plasma; in short: as §2
[7] = Oral bioavailability in rat at 5 mg/kg; type: ADME, organism-based; conditions: in vivo; in short: as §2
[8] = Cmax in rat at 1 mg/kg, iv; type: ADME, organism-based; set-up: dose 1 mg/kg, route intravenous; conditions: in vivo; in short: as §2
[9] = Cmax in rat at 5 mg/kg, po; type: ADME, organism-based; set-up: dose 5 mg/kg, route oral; conditions: in vivo; in short: as §2
[10] = Tmax in rat at 1 mg/kg, iv; type: ADME, organism-based; set-up: dose 1 mg/kg, route intravenous; conditions: in vivo; in short: as §2
[11] = Tmax in rat at 5 mg/kg, po; type: ADME, organism-based; set-up: dose 5 mg/kg, route oral; conditions: in vivo; in short: as §2
[12] = Half life in rat at 1 mg/kg, iv; type: ADME, organism-based; set-up: dose 1 mg/kg, route intravenous; conditions: in vivo; in short: as §2
[13] = Clearance in rat at 1 mg/kg, iv; type: ADME, organism-based; set-up: dose 1 mg/kg, route intravenous; conditions: in vivo; in short: as §2
[14] = Volume of distribution at steady state in rat at 1 mg/kg, iv; type: ADME, organism-based; set-up: dose 1 mg/kg, route intravenous; conditions: in vivo, read-out: Vdss; in short: as §2
[15] = target: T2, Prostaglandin D2 receptor 2 (Mus musculus, UniProt Q9Z2J6); experiment: Displacement of [3H]PGD2 from mouse CRTH2 receptor expressed in HEK293 cells; type: cell-based; in short: as §1
T2 sequence (Q9Z2J6 whole entry): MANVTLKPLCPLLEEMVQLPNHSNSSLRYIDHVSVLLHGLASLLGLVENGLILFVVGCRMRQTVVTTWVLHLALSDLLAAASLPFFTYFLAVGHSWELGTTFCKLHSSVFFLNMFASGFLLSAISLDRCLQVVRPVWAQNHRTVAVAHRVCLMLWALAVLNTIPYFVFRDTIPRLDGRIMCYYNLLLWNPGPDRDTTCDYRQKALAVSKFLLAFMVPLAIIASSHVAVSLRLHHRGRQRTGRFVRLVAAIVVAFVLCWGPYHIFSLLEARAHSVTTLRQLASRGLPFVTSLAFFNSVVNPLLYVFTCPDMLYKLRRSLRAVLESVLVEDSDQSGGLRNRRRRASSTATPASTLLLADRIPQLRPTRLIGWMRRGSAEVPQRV

[16] = Intrinsic clearance per mg of protein in human liver microsomes at 3 uM; type: ADME, Microsome
In short: (§3)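 Rat or human liver microsomes (0.5 mg/mL final) in 0.1 M phosphate pH 7.4 with 3 µM compound (1% DMSO), preincubated at 37 °C, started with 1 mM NADPH. Quenched with cold acetonitrile at 0, 15, 30, 45 min; LC/MS-MS of compound disappearance gives intrinsic clearance.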

[17] = Intrinsic clearance per mg of protein in rat liver microsomes at 3 uM; type: ADME, Microsome; in short: as §3
[18] = AUC (0 to last t) in Beagle dog at 1 mg/kg, iv; type: ADME, organism-based, Canis lupus familiaris; set-up: time 0 - last, dose 1 mg/kg, route intravenous; conditions: plasma
In short: (§4)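 Three male beagle dogs, crossover design; 1 mg/kg given as a solution, iv bolus and oral gavage. Serial blood sampled up to 48 h post dose. Individual plasma samples analysed by LC-MS/MS; PK parameters derived by non-compartmental analysis.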

[19] = AUC (0 to last t) in Beagle dog at 1 mg/kg, po; type: ADME, organism-based, Canis lupus familiaris; set-up: time 0 - last, dose 1 mg/kg, route oral; conditions: plasma; in short: as §4
[20] = Oral bioavailability in Beagle dog at 1 mg/kg; type: ADME, organism-based, Canis lupus familiaris; conditions: in vivo; in short: as §4
[21] = Cmax in Beagle dog at 1 mg/kg, iv; type: ADME, organism-based, Canis lupus familiaris; set-up: dose 1 mg/kg, route intravenous; conditions: in vivo; in short: as §4
[22] = Tmax in Beagle dog at 1 mg/kg, iv; type: ADME, organism-based, Canis lupus familiaris; set-up: dose 1 mg/kg, route intravenous; conditions: in vivo; in short: as §4
[23] = Half life in rat at 5 mg/kg, po; type: ADME, organism-based; set-up: dose 5 mg/kg, route oral; conditions: in vivo; in short: as §2
[24] = Half life in Beagle dog at 1 mg/kg, iv; type: ADME, organism-based, Canis lupus familiaris; set-up: dose 1 mg/kg, route intravenous; conditions: in vivo; in short: as §4
[25] = Clearance in Beagle dog at 1 mg/kg, iv; type: ADME, organism-based, Canis lupus familiaris; set-up: dose 1 mg/kg, route intravenous; conditions: in vivo; in short: as §4
[26] = Volume of distribution at steady state in Beagle dog at 1 mg/kg, iv; type: ADME, organism-based, Canis lupus familiaris; set-up: dose 1 mg/kg, route intravenous; conditions: in vivo, read-out: Vdss; in short: as §4
[27] = target: T3, Prostaglandin D2 receptor (Homo sapiens, UniProt Q13258); experiment: Inhibition of prostaglandin D2 receptor
T3 sequence (Q13258 whole entry): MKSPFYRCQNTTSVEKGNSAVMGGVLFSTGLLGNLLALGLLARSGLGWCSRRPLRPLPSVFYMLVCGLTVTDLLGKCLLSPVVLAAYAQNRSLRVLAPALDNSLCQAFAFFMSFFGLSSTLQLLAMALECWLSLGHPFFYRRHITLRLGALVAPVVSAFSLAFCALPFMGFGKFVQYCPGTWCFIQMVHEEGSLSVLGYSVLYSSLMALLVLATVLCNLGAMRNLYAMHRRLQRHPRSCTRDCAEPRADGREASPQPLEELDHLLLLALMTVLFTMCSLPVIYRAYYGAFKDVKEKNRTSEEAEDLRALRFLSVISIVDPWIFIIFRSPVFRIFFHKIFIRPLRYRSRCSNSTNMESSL

[28] = target: Prostaglandin E2 receptor EP2 subtype (Homo sapiens, UniProt P43116); experiment: Inhibition of prostanoid EP2 receptor
Chain of Prostaglandin E2 receptor EP2 subtype (P43116 whole entry): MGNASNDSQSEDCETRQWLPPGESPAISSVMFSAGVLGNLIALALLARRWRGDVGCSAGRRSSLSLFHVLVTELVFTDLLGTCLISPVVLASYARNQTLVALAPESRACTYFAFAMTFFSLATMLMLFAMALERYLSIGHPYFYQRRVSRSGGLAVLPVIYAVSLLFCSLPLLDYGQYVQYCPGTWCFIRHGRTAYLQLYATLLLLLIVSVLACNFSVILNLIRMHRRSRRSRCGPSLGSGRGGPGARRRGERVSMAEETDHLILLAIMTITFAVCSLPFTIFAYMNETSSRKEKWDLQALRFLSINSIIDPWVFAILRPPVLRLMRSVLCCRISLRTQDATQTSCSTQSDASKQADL

[29] = Inhibition of prostanoid EP3 receptor
[30] = Inhibition of prostanoid EP4 receptor
[31] = Inhibition of prostanoid FP receptor
[32] = Cmax in Beagle dog at 1 mg/kg, po; conditions: in vivo
[33] = Tmax in Beagle dog at 1 mg/kg, po; conditions: in vivo

Ki [1] [nM]	IC50 [2] [nM]	Papp at 10 µM [3] [×10⁻⁶ cm/s]	logD [4]	AUC(0-t) [5] [ng·h/mL]	AUC(0-t) [6] [ng·h/mL]	bioavailability [7] [%]	Cmax [8] [ng/mL]	Cmax [9] [ng/mL]	Tmax [10] [h]	Tmax [11] [min]	half-life [12] [min]	clearance [13] [mL/min/kg]	Vd [14] [L/kg]	further results	Structure (SMILES)
3.8	19	2.1	-0.3	247	2.01	0.2	1970	6	0	15	6	66.7	0.4	–	Cc1noc(-c2ccccc2)c1CN1CC2(CC1=O)C(=O)N(CC(=O)O)c1ccc(Cl)cc12 (configuration not stated)
5.3	66	26.4	-0.5	1180	1910	32	1700	163	0	90	780	11.7	7	Ki [15]: 5 nM; microsomal CLint at 3 µM [16]: 5 µL/min/mg; microsomal CLint at 3 µM [17]: 19 µL/min/mg; AUC(0-t) [18]: 637 ng·h/mL; AUC(0-t) [19]: 339 ng·h/mL; bioavailability [20]: 52%; Cmax [21]: 1950 ng/mL; Tmax [22]: 0 h; half-life [23]: 324 min; half-life [24]: 180 min; clearance [25]: 33.3 mL/min/kg; Vd [26]: 5 L/kg; IC50 [27]: > 30 µM; IC50 [28]: > 30 µM; IC50 [29]: > 30 µM; IC50 [30]: > 30 µM; IC50 [31]: > 30 µM; Cmax [32]: 68.8 ng/mL; Tmax [33]: 2.67 h	O=C(O)CN1C(=O)[C@@]2(CC(=O)N(Cc3cc(Cl)ccc3F)C2=O)c2cc(Cl)ccc21

— ChEMBL document CHEMBL1145542, “Discovery of a new class of potent, selective, and orally bioavailable CRTH2 (DP2) receptor antagonists for the treatment of allergic inflammatory diseases” (J Med Chem, 2008)
